Active and inactive are the calls of the source.
How the values were obtained:
[1] = target: T1, Sodium- and chloride-dependent glycine transporter 1 (Homo sapiens, UniProt P48067); test: Inhibition of human GlyT1a after 15 mins
T1 sequence (P48067 whole entry): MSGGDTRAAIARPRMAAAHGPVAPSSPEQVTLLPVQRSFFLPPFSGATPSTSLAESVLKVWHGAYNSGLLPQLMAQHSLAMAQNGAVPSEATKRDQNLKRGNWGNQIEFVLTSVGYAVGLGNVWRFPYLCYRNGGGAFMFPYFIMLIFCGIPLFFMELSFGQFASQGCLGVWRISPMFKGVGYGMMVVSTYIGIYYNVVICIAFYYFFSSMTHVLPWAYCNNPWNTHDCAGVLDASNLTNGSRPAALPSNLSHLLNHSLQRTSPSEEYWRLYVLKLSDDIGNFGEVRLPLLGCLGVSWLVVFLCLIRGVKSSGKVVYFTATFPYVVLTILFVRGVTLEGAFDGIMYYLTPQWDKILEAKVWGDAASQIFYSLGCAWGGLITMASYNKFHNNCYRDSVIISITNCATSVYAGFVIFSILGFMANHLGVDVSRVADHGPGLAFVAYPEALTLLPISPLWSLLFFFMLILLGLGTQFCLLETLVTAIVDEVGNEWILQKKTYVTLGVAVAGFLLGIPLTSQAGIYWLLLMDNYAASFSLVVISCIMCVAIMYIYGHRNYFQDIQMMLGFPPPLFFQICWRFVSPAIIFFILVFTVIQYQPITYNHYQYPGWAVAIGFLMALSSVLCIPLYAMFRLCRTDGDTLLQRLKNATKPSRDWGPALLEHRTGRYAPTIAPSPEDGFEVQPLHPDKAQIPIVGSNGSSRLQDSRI
How it was run: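 Human GlyT1, hGlyT1a isoform; IC50 taken as the average of at least two measurements.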

Liver = test: Covalent binding affinity at liver protein in rat at 20 mg/kg, po after 6 hrs; format: ADME, organism-based; set-up: dose 20 mg/kg, route oral; details: in vivo
How it was run: (§1)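 Rats dosed orally at 20 mg/kg; liver and plasma proteins sampled 6 h postdose; covalently bound drug-derived material expressed as pmol equiv/mg protein.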

Plasma [2] = test: Covalent binding affinity in rat plasma at 20 mg/kg, po after 6 hrs; format: ADME, organism-based; set-up: dose 20 mg/kg, route oral; details: in vivo; how it was run: as §1
[3] = Metabolic stability in human liver microsomes assessed as compound turnover at 1 uM after 15 mins; format: ADME, Microsome; details: read-out: Drug metabolism
How it was run: (§2)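 Test compound at 1 μM incubated with human or rat liver microsomes (0.5 mg/mL protein) at 37 °C for 15 min; turnover measured.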

[4] = Metabolic stability in rat liver microsomes assessed as compound turnover at 1 uM after 15 mins; format: ADME, Microsome; details: read-out: Drug metabolism; how it was run: as §2
[5] = Ratio of drug level in brain to plasma in rat at 10 mg/kg, po; format: ADME, organism-based; set-up: dose 10 mg/kg, route oral; details: read-out: BPR
Cytochrome P450 2C9 = Cytochrome P450 2C9 (Homo sapiens, UniProt P11712); test: Inhibition of CYP2C9; format: ADME
Sequence of Cytochrome P450 2C9 (P11712 whole entry): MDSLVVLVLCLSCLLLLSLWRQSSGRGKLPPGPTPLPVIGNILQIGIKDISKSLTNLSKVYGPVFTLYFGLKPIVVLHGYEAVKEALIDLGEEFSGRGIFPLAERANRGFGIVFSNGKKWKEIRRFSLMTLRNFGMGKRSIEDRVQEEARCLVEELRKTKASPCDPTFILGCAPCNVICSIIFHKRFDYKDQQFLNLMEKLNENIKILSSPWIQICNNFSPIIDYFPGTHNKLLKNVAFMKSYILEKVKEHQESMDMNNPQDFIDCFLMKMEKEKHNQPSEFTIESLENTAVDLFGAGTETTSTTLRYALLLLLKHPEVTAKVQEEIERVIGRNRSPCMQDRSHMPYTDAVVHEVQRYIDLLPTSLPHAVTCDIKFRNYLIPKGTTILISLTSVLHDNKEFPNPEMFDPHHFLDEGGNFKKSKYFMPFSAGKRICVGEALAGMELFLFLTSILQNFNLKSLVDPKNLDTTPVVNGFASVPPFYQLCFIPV

Rattus norvegicus [6] = test: Covalent binding in rat at 20 mg/kg, po after 6 hrs; format: ADME, organism-based; set-up: dose 20 mg/kg, route oral; details: in vivo; how it was run: as §1
Plasma [7] = test: Receptor occupancy at Glyt1 in rat plasma at 10 mg/kg, po; format: functional
[8] = Oral bioavailability in dog at 1 mg/kg; format: ADME, organism-based, Canis lupus familiaris; details: in vivo
How it was run: (§3)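 Dog PK: single 1.0 mg/kg dose given iv and po; oral dosing in 0.5% methocel suspension. Clearance, Vd(ss), half-life, oral bioavailability (F), Cmax (μM) and Tmax derived from the plasma profiles.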

[9] = Clearance in rat at 1 mg/kg, po and 1 mg/kg, iv; format: ADME, organism-based; details: in vivo
How it was run: (§4)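 Rat PK: 1.0 mg/kg iv and po, oral arm as 0.5% methocel suspension; plasma Cl, Vd(ss), T1/2, F, Cmax (μM) and Tmax determined.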

[10] = Volume of distribution at steady state in rat at 1 mg/kg, po and 1 mg/kg, iv; format: ADME, organism-based; details: in vivo, read-out: Vdss; how it was run: as §4
[11] = Half life in rat at 1 mg/kg, po and 1 mg/kg, iv; format: ADME, organism-based; details: in vivo; how it was run: as §4
[12] = Oral bioavailability in rat at 1 mg/kg; format: ADME, organism-based; details: in vivo; how it was run: as §4
[13] = Cmax in rat at 1 mg/kg, po and 1 mg/kg, iv; format: ADME, organism-based; details: in vivo; how it was run: as §4
[14] = Tmax in rat at 1 mg/kg, po and 1 mg/kg, iv; format: ADME, organism-based; details: in vivo; how it was run: as §4
[15] = Clearance in rhesus monkey at 1 mg/kg, po and 1 mg/kg, iv; format: ADME, organism-based, Macaca mulatta; details: in vivo
How it was run: (§5)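 Rhesus monkey pharmacokinetics after 1.0 mg/kg by both iv and oral routes; reported parameters are Cl, Vd(ss), T1/2, F, Cmax (μM) and Tmax.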

[16] = Volume of distribution at steady state in rhesus monkey at 1 mg/kg, po and 1 mg/kg, iv; format: ADME, organism-based, Macaca mulatta; details: in vivo, read-out: Vdss; how it was run: as §5
[17] = Half life in rhesus monkey at 1 mg/kg, po and 1 mg/kg, iv; format: ADME, organism-based, Macaca mulatta; details: in vivo; how it was run: as §5
[18] = Oral bioavailability in rhesus monkey at 1 mg/kg; format: ADME, organism-based, Macaca mulatta; details: in vivo; how it was run: as §5
[19] = Cmax in rhesus monkey at 1 mg/kg, po and 1 mg/kg, iv; format: ADME, organism-based, Macaca mulatta; details: in vivo; how it was run: as §5
[20] = Tmax in rhesus monkey at 1 mg/kg, po and 1 mg/kg, iv; format: ADME, organism-based, Macaca mulatta; details: in vivo; how it was run: as §5
[21] = Clearance in dog at 1 mg/kg, po and 1 mg/kg, iv; format: ADME, organism-based, Canis lupus familiaris; details: in vivo; how it was run: as §3
[22] = Volume of distribution at steady state in dog at 1 mg/kg, po and 1 mg/kg, iv; format: ADME, organism-based, Canis lupus familiaris; details: in vivo, read-out: Vdss; how it was run: as §3
[23] = Half life in dog at 1 mg/kg, po and 1 mg/kg, iv; format: ADME, organism-based, Canis lupus familiaris; details: in vivo; how it was run: as §3
[24] = Cmax in dog at 1 mg/kg, po and 1 mg/kg, iv; format: ADME, organism-based, Canis lupus familiaris; details: in vivo; how it was run: as §3
[25] = Tmax in dog at 1 mg/kg, po and 1 mg/kg, iv; format: ADME, organism-based, Canis lupus familiaris; details: in vivo; how it was run: as §3
Homo sapiens = organism: Homo sapiens; test: Binding affinity to human P-gp
Rattus norvegicus [26] = test: Inhibition of GlyTl in rat frontal cortex assessed as increase in extracellular glycine level at 20 mg/kg, po up to 4 hrs relative to baseline; format: functional; set-up: scale not given: the % may be the effect or the level left
How it was run: (§6)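 Microdialysis probe placed in rat frontal cortex; extracellular glycine sampled up to 4 h after oral dosing at 3 or 20 mg/kg; peak glycine efflux given as % of basal level, mean ± SEM.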

Rattus norvegicus [27] = test: Inhibition of GlyTl in rat frontal cortex assessed as increase extracellular glycine level after 3 mg/kg, po up to 4 hrs relative to baseline; format: functional; set-up: scale not given: the % may be the effect or the level left; how it was run: as §6
Rattus norvegicus [28] = test: Inhibition of PCP-induced cognitive deficit in extra dimensional shift in intra/extra dimensional rat model of executive function at 3 mg/kg, po; format: functional, organism-based; set-up: dose 3 mg/kg
How it was run: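 Rats given subchronic PCP to impair attentional set shifting, then dosed 3 mg/kg po; all ID/ED discriminations run, with trials to criterion scored for the extra-dimensional shift; significance at p < 0.05 versus PCP and vehicle groups.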

Rhesus monkey = test: Receptor plasma occupancy at Glyt1 in rhesus monkey pons assessed as inhibition of [18F]MK-6577 uptake administered as iv bolus plus infusion by PET imaging; format: functional, Macaca mulatta
How it was run: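 Rhesus monkeys (~10 kg) sedated with ketamine 10 mg/kg im, induced with propofol 5 mg/kg iv, and maintained on propofol 0.4 mg/kg/min. Compound given iv as bolus plus infusion in EtOH:H2O:PEG400 (10:40:50); ~5 mCi [18F]MK-6577 injected 1 h into the infusion. Dynamic PET scans compared baseline and blockade uptake to derive an occupancy versus plasma concentration curve and plasma Occ50.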

Mus musculus = organism: Mus musculus; test: Binding affinity to mouse P-gp
Cytochrome P450 3A4 = Cytochrome P450 3A4 (Homo sapiens, UniProt P08684); test: Inhibition of CYP3A4; format: ADME
Sequence of Cytochrome P450 3A4 (P08684 whole entry): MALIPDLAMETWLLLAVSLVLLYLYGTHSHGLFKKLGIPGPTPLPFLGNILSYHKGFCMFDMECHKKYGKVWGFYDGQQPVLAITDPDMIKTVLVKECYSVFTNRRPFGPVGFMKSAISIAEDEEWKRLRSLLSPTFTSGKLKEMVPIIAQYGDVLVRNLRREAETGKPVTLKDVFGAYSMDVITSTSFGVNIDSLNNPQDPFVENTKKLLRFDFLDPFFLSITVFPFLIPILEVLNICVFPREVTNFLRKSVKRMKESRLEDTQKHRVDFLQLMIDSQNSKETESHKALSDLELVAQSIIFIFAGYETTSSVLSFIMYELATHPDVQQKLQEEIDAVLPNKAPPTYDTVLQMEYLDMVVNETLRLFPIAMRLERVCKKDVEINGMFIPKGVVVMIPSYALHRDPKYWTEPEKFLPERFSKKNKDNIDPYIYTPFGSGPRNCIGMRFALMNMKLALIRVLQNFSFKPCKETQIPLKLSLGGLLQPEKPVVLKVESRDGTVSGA

Cytochrome P450 2D6 = Cytochrome P450 2D6 (Homo sapiens, UniProt P10635); test: Inhibition of CYP2D6; format: ADME
Sequence of Cytochrome P450 2D6 (P10635 whole entry): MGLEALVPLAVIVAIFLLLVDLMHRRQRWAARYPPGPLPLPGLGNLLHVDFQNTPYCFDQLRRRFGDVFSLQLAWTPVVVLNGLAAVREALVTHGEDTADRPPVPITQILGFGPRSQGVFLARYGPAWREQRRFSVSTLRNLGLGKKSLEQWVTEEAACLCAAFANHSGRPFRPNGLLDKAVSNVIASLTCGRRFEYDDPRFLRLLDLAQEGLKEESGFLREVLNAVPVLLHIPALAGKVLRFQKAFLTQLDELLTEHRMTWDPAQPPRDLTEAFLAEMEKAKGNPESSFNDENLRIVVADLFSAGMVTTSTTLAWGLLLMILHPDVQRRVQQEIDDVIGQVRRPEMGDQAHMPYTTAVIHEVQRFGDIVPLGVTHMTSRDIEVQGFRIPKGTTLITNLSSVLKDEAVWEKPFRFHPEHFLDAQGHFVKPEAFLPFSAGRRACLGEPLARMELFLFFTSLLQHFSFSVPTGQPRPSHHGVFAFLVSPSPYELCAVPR

Brain = test: Receptor occupancy at Glyt1 in rat brain at 10 mg/kg, po; format: functional

`Cc1nnc(S(=O)(=O)[C@H]2CC[C@@](CNC(=O)c3ccc(Cl)cc3Cl)(CC3CC3)CC2)s1` gave an IC50 [1] of 3330 nM.

`O=C(NC[C@]1(CC2CC2)CC[C@H](S(=O)(=O)CC2CCC2)CC1)c1ccc(Cl)cc1Cl` gave an IC50 [1] of 629 nM.

`CCS(=O)(=O)[C@H]1CC[C@@](CNC(=O)c2ccc(Cl)cc2Cl)(CC2CC2)CC1` showed an IC50 [1] of 1320 nM.

With `CCS(=O)(=O)N1CCC(CNC(=O)c2ccc(Cl)cc2Cl)(CC2CC2)CC1` the PB (Liver) was 153 pmolequiv/mg, the IC50 [1] was 26 nM and the Activity (Plasma [2]) was 214 pmolequiv/mg.

In the case of `Cc1cc(S(=O)(=O)[C@H]2CC[C@@](CNC(=O)c3ccc(Cl)cc3Cl)(CC3CC3)CC2)no1`, the metabolised at 0.25 h, 1 µM [3] is reported as 35%, the metabolised at 0.25 h, 1 µM [4] is reported as 51% and the IC50 [1] is reported as 8.6 nM.

With `Cn1cc(S(=O)(=O)[C@H]2CC[C@@](CNC(=O)c3ccc(Cl)cc3Cl)(CC3CC3)CC2)nn1` the Kp [5] was 0.1.

`CCCS(=O)(=O)[C@H]1CC[C@](CNC(=O)c2ccc(Cl)cc2Cl)(CC2CC2)CC1` gave a metabolised at 0.25 h, 1 µM [3] of 55%, a metabolised at 0.25 h, 1 µM [4] of 53% and an IC50 [1] of 36.9 nM.

`CCS(=O)(=O)[C@H]1CC[C@](CNC(=O)c2ccc(Cl)cc2Cl)(CC2CC2)CC1` gave an IC50 [1] of 132 nM.

For `Cc1ccc(S(=O)(=O)[C@H]2CC[C@@](CNC(=O)c3ccc(Cl)cc3Cl)(CC3CC3)CC2)nn1`, the metabolised at 0.25 h, 1 µM [3] was 35%, the metabolised at 0.25 h, 1 µM [4] was 40% and the IC50 [1] was 29 nM.

With `O=C(NC[C@]1(CC2CC2)CC[C@H](S(=O)(=O)c2c[nH]nn2)CC1)c1ccc(Cl)cc1Cl` the “inhibition (INH)” value (Cytochrome P450 2C9) was “Active” and the IC50 [1] was 3000 nM.

Compound `CCCS(=O)(=O)[C@H]1CC[C@@](CNC(=O)c2ccc(Cl)cc2Cl)(CC2CC2)CC1` has an IC50 [1] of 1630 nM.

In the case of `CS(=O)(=O)[C@H]1CC[C@](CNC(=O)c2ccc(Cl)cc2Cl)(CC2CC2)CC1`, the IC50 [1] is reported as 3330 nM.

`O=C(NC[C@]1(CC2CC2)CC[C@H](S(=O)(=O)CC2CC2)CC1)c1ccc(Cl)cc1Cl` gave a PB (Rattus norvegicus [6]) of less than 25 pmolequiv/mg, a Kp [5] of 2.3 and an Occ50 (Plasma [7]) of 0.35 µM. The metabolised at 0.25 h, 1 µM [3] was 35%, the metabolised at 0.25 h, 1 µM [4] was 40% and the IC50 [1] was 29 nM. It also gave a bioavailability [8] of 48%, a clearance [9] of 36 mL/min/kg and a Vd [10] of 4.1 L/kg. The half-life [11] was 2.4 h, the bioavailability [12] was 65% and the Cmax [13] was 140 nM. The Tmax [14] was 0.8 h, the clearance [15] was 24 mL/min/kg and the Vd [16] was 2.3 L/kg. For the same compound, the half-life [17] was 1.5 h, the bioavailability [18] was 2% and the Cmax [19] was 40 nM. The Tmax [20] was 2.7 h, the clearance [21] was 4.9 mL/min/kg and the Vd [22] was 3.1 L/kg. The half-life [23] was 10 h, the Cmax [24] was 1390 nM and the Tmax [25] was 1 h. The Activity (Homo sapiens) was “inactive”, the Activity (Rattus norvegicus [26]) was 184% and the Activity (Rattus norvegicus [27]) was 151%. The inhibition (Rattus norvegicus [28]) was “Active”, the Occ50 (Rhesus monkey) was 120 nM and the Activity (Mus musculus) was “inactive”.

Work on `Cc1cc(S(=O)(=O)[C@H]2CC[C@](CNC(=O)c3ccc(Cl)cc3Cl)(CC3CC3)CC2)no1` yielded a metabolised at 0.25 h, 1 µM [3] of 40%, a metabolised at 0.25 h, 1 µM [4] of 41% and an IC50 [1] of 7.3 nM.

With `O=C(NC[C@]1(CC2CC2)CC[C@@H](S(=O)(=O)c2cnn[nH]2)CC1)c1ccc(Cl)cc1Cl` the IC50 (Cytochrome P450 2C9) was 10 nM and the IC50 [1] was 3000 nM.

Work on `Cn1cc(S(=O)(=O)[C@H]2CC[C@](CNC(=O)c3ccc(Cl)cc3Cl)(CC3CC3)CC2)nn1` yielded a Kp [5] of 0.16, an IC50 (Cytochrome P450 3A4) greater than 10000 nM and an IC50 (Cytochrome P450 2D6) greater than 10000 nM. It also gave an IC50 (Cytochrome P450 2C9) greater than 10000 nM, an Occ50 (Brain) of 0.2 µM and an Occ50 (Plasma [7]) of 1.2 µM.
